Where “and” joins values, the source holds several entries; their conditions need not be identical. Equal entries are not always repeated.
Tests used:
[1] = biological target: T1, Sterol O-acyltransferase 1 (Rattus norvegicus, UniProt O70536); test: In vitro inhibition of Acyl coenzyme A:cholesterol acyltransferase in rat hepatic microsomes; design: species or system Liver
T1 sequence (O70536 whole entry): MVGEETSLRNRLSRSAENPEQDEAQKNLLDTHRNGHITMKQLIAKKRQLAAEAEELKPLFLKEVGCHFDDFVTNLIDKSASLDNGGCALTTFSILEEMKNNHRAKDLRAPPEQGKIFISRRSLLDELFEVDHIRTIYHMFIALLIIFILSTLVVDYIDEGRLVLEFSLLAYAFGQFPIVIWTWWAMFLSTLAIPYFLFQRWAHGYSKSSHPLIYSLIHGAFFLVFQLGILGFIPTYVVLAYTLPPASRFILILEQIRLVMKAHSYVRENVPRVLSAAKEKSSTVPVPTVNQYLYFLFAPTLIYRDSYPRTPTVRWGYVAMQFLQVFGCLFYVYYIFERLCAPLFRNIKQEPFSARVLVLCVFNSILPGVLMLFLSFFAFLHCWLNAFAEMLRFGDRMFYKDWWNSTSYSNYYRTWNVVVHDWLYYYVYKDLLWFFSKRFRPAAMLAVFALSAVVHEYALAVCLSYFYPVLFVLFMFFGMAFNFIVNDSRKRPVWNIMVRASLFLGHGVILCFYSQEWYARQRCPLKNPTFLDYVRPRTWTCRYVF
In short: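 Rat hepatic microsomes were incubated with labelled oleoyl-CoA, and formation of labelled cholesterol oleate was measured (pmol/min/mg). Assays were run in duplicate with at least four inhibitor concentrations bracketing the IC50.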

Mesocricetus auratus [2] = organism: Mesocricetus auratus; test: Evaluated for Syrian hamsters fed with a 2.5% cholesterol-supplemented chow diet for 3 days
Mesocricetus auratus [3] = organism: Mesocricetus auratus; test: Evaluated for Syrian hamsters fed with a 0.8% cholesterol-supplemented chow diet for 7 days
Cricetinae gen. sp. = test: Tested anti-hypercholesterolaemic value(AHV) is the ratio of observed reduction in serum cholesterol to difference between control and baseline levels x100 at 10 mg/kg/day dose; type: functional
Mesocricetus auratus [4] = organism: Mesocricetus auratus; test: Evaluated for Syrian hamsters fed with 0.8% cholesterol-supplemented chow diet for 7 days
Mesocricetus auratus [5] = organism: Mesocricetus auratus; test: Evaluated for Syrian hamsters fed with 2.5% cholesterol-supplemented chow diet for 3 days

SMILES	IC50 [1]	other results
O=C(Nc1ccc(F)cc1F)N(CCCCCSc1nc(-c2ccccc2)c(-c2ccccc2)[nH]1)CCCCc1ccccc1	50 nM	–
CCCCCCCCNC(=O)N(CCCCCSc1nc(-c2ccccc2)c(-c2ccccc2)[nH]1)Cc1ccccc1	150 nM	–
CCCCCCCN(CCCCCSc1nc(-c2ccccc2)c(-c2ccccc2)[nH]1)C(N)=O	910 nM	–
CCCCCCCN(CCCCCCCCSc1nc(-c2ccccc2)c(-c2ccccc2)[nH]1)C(=O)Nc1ccc(F)cc1F	8 nM	Serum cholesterol (Mesocricetus auratus [2]): 271 mg %
CCCCCCCN(CCCCCSc1nc(-c2ccccc2)c(-c2ccccc2)[nH]1)C(=O)OCCC	34 nM	–
O=C(Nc1ccc(F)cc1F)N(CCCCCSc1nc(-c2ccccc2)c(-c2ccccc2)[nH]1)CCc1ccccc1	170 nM	–
CCCCCCCN(CCCCCSc1nc(-c2ccccc2)c(-c2ccccc2)[nH]1)/C(S)=N\c1c(F)cc(F)cc1F	30 nM	–
CCCCCCCN(Cc1ccccc1CSc1nc(-c2ccccc2)c(-c2ccccc2)[nH]1)C(=O)Nc1ccc(F)cc1F	3600 nM	–
CCCCCCCN(CCCCCS(=O)(=O)c1nc(-c2ccccc2)c(-c2ccccc2)[nH]1)C(=O)Nc1ccc(F)cc1F	16 nM	Serum cholesterol (Mesocricetus auratus [3]): 318 mg %; AHV (Cricetinae gen. sp.): 30%
CCCCCCCN(CCCCCSc1nc(-c2ccccc2)c(-c2ccccc2)[nH]1)C(=O)NC(C)C	20 nM	–
CCCCCCCN(CCCCCSc1nc(-c2ccccc2)c(-c2ccccc2)[nH]1)C(=O)Nc1c(F)cc(F)cc1F	16 nM	AHV (Cricetinae gen. sp.): 51%; Serum cholesterol (Mesocricetus auratus [2]): 218 mg %
CCCCCCCN(CCCCCSc1nc(-c2ccccc2)c(-c2ccccc2)n1C)C(=O)Nc1ccc(F)cc1F	3600 nM	–
CCCCCCCN(CCCCCSc1nc(-c2ccccc2)c(-c2ccccc2)[nH]1)C(=O)c1ccc(F)cc1F	60 nM	–
O=C(Nc1ccc(F)cc1F)N(CCCCCSc1nc(-c2ccccc2)c(-c2ccccc2)[nH]1)CCCc1ccccc1	30 nM	–
CCCCCCCN(CCCCCSc1nc(-c2ccccc2)c(-c2ccccc2)[nH]1)C(=O)C(C)C	100 nM	–
CCCCCCCCNC(=O)N(CCCCCSc1nc(-c2ccccc2)c(-c2ccccc2)[nH]1)c1ccccc1	10 nM	Serum cholesterol (Mesocricetus auratus [2]): 268 mg %
CCCCCCCN(CCCCCSc1nc(-c2ccccc2)c(-c2ccccc2)[nH]1)C(=O)CC1CCCCC1	30 nM	–
CC(C)NC(=O)N(CCCCCSc1nc(-c2ccccc2)c(-c2ccccc2)[nH]1)c1ccccc1	80 nM	–
CCCCCCCN(CCCCCSc1ncc[nH]1)C(=O)Nc1ccc(F)cc1F	2900 nM	–
CCCCCCCN(CCCCCSc1nc(-c2ccccc2)c(-c2ccccc2)[nH]1)C(=O)NC1CCCCC1	10 nM	–
CCCCCCCN(CCCCCSc1nc(-c2ccccc2)c(-c2ccccc2)[nH]1)C(=O)Cc1ccc(-c2ccccc2)cc1	160 nM	–
CCCCCCCN(CCCCCSc1nc(-c2ccccc2)c(-c2ccccc2)[nH]1)C(=O)NC	40 nM	–
CCCCCCCN(CCCCCSc1nc(-c2ccccc2)c(-c2ccccc2)[nH]1)C(=O)Oc1ccccc1	20 nM	–
CCCCCCCN(Cc1ccc(CSc2nc(-c3ccccc3)c(-c3ccccc3)[nH]2)cc1)C(=O)Nc1ccc(F)cc1F	200 nM	–
CC(C)c1cccc(C(C)C)c1NC(=O)NCCCCCSc1nc(-c2ccccc2)c(-c2ccccc2)[nH]1	510 nM	–
CCCCCCCN(CCCCCSc1nc(-c2ccccc2)c(-c2ccccc2)[nH]1)C(=O)c1ccccc1	50 nM	–

SMILES	IC50 [1]	other results
CCCCCCCN(CCCCCSc1ncc(-c2ccccc2)n1-c1ccccc1)C(=O)Nc1ccc(F)cc1F	7200 nM	–
CCCCCCCN(CCCCCSc1nc(-c2ccccc2)c(-c2ccccc2)[nH]1)C(=O)Nc1ccc(-c2ccccc2)cc1	70 nM	–
CCCCCCCN(CCCCCSc1nc(-c2ccccc2)c(-c2ccccc2)[nH]1)C(=O)CCC	30 nM	Serum cholesterol (Mesocricetus auratus [3]): 245 mg %; AHV (Cricetinae gen. sp.): 43%
CCCCCCCN(CCCCCSc1nc(-c2ccccc2)c(-c2ccccc2)[nH]1)C(=O)OC1CCCCC1	50 nM	–
O=C(NCCCCCSc1nc(-c2ccccc2)c(-c2ccccc2)[nH]1)Nc1ccc(F)cc1F	400 nM	–
CCCCCCCN(CCCCCNc1nc(-c2ccccc2)c(-c2ccccc2)[nH]1)C(=O)Nc1ccc(F)cc1F	3500 nM	–
CCCCCCCN(CCCCCSc1nc(-c2ccccc2)c(-c2ccccc2)[nH]1)C(N)=Nc1ccccc1	3160 nM	–
CCCCCCCN(CCCCCSc1nc(-c2ccccc2)c(-c2ccccc2)[nH]1)C(=O)Nc1ccc([N+](=O)[O-])cc1	80 nM	Serum cholesterol (Mesocricetus auratus [3]): 277 mg %; AHV (Cricetinae gen. sp.): 38%
CCCCCCCN(CCCCCSc1nc(-c2ccccc2)c(-c2ccccc2)n1-c1ccccc1)C(=O)Nc1ccc(F)cc1F	> 50000 nM	–
CCCCCCCN(CCCCCSc1nc(-c2ccccc2)cn1-c1ccccc1)C(=O)Nc1ccc(F)cc1F	42000 nM	–
CCCCCCCN(CCCCCSc1nc(-c2ccccc2)c(-c2ccccc2)[nH]1)/C(S)=N\c1ccc(F)cc1F	58 nM	–
CCCCCCCN(CCCCCCc1nc(-c2ccccc2)c(-c2ccccc2)[nH]1)C(=O)Nc1ccc(F)cc1F	280 nM	–
CCCCCCCN(CC(C)(C)CCSc1nc(-c2ccccc2)c(-c2ccccc2)[nH]1)C(=O)Nc1ccc(F)cc1F	70 nM	–
CCCCCCCN(CCCCCSc1nc(-c2ccccc2)c(-c2ccccc2)[nH]1)C(=O)NCCC	10 nM	Serum cholesterol (Mesocricetus auratus [3]): 199 mg %; AHV (Cricetinae gen. sp.): 74%
CCCCCCCCNC(=O)N(CCCCCSc1nc(-c2ccccc2)c(-c2ccccc2)[nH]1)c1c(F)cc(F)cc1F	20 nM	–
CCCCCCCCNC(=O)N(CCCCCSc1nc(-c2ccccc2)c(-c2ccccc2)[nH]1)c1ccc(F)cc1F	40 nM	–
CCCCCCCN(CCCCCSc1nc(-c2ccccc2)c(-c2ccccc2)[nH]1)C(=O)Nc1ccc(F)cc1F [LECIMIBIDE]	–	AHV (Cricetinae gen. sp.): 59% and 61%; Serum cholesterol (Mesocricetus auratus [4]): 253 mg %; Serum cholesterol (Mesocricetus auratus [5]): 205 mg %
CCCCCCCN(CCCCCSc1nc(-c2ccccc2)c(-c2ccccc2)[nH]1)C(=O)Cc1ccc(F)cc1F	25 nM	–
O=C(Nc1ccc(F)cc1F)N(CCCCCSc1nc(-c2ccccc2)c(-c2ccccc2)[nH]1)Cc1ccccc1	200 nM	–
CCCCCCCN(CCCCCSc1nc(-c2ccccc2)c(-c2ccccc2)[nH]1)C(=O)Nc1c(C(C)C)cccc1C(C)C	230 nM	–
CCCN(CCCCCSc1nc(-c2ccccc2)c(-c2ccccc2)[nH]1)C(=O)Nc1ccc(F)cc1F	30 nM	–
CCCCCCCN(Cc1cccc(CSc2nc(-c3ccccc3)c(-c3ccccc3)[nH]2)c1)C(=O)Nc1ccc(F)cc1F	30 nM	–
CCCCCCCN(CCCCC[S+]([O-])c1nc(-c2ccccc2)c(-c2ccccc2)[nH]1)C(=O)Nc1ccc(F)cc1F (stereo not drawn)	8 nM	Serum cholesterol (Mesocricetus auratus [3]): 278 mg %; AHV (Cricetinae gen. sp.): 49%
CCCCCCCN(CCCCCSc1nc(-c2ccccc2)c(-c2ccccc2)[nH]1)C(=O)Nc1ccccc1	23 nM	–
CC(C)NC(=O)N(CCCCCSc1nc(-c2ccccc2)c(-c2ccccc2)[nH]1)c1ccc(F)cc1F	40 nM	–
CCCCCCCN(CCSc1nc(-c2ccccc2)c(-c2ccccc2)[nH]1)C(=O)Nc1ccc(F)cc1F	70 nM	–
